Test results taken from PMC6045484 (ACS Omega, 2018).
In brackets after ≈: the same amount, converted by molar mass.

Tests used:
MRSA (ATCC33591) = test: in vitro antibacterial activity; assay type: cell-based, methicillin-resistant Staphylococcus aureus; conditions: Staphylococcus aureus, ATCC33591|MRSA, read-out: MIC, MRSA
In short: (§1)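 Test compound serially diluted in 20% DMSO/saline and plated in duplicate, up to 20 μg/mL. Inoculum in cation-adjusted Mueller–Hinton broth, pH 7.3, set by OD630 to 5 × 10^5 CFU/mL. Incubated 16–20 h at 35 °C; 530 nm read before and after. IC50 is 50% growth inhibition; MIC is no detectable growth. MBC from clear wells subcultured on agar. Ciprofloxacin control.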

[1] = system: M. intracellulare (ATCC23068); test: in vitro antibacterial activity, modified alamarBlue procedure; assay type: cell-based, Mycobacterium intracellulare; conditions: Mycobacterium intracellulare; for IC50: ATCC23068, read-out: IC50 (concentration that affords 50% growth inhibition), M. intracellulare; for MBC: ATCC23068, read-out: MBC (minimum bactericidal concentration), M. intracellulare; for MIC: ATCC23068, read-out: MIC, M. intracellulare
In short: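 Modified alamarBlue microplate method. Test compound serially diluted in 20% DMSO/saline, duplicate wells, up to 20 μg/mL. Inoculum 2.0 × 10^6 CFU/mL in Middlebrook 7H9 with OADC, pH 7.3, containing 5% alamarBlue. Incubated 70–74 h at 37 °C, 10% CO2; fluorescence 544ex/590em read before and after. MIC: no blue-to-pink change. MBC by subculturing blue wells on agar. Ciprofloxacin control.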

P. falciparum (D6) = test: in vitro antimalarial activity, plasmodial LDH; assay type: cell-based, Plasmodium falciparum; conditions: Plasmodium falciparum, D6, 72 h, read-out: P. falciparum (D6) IC50
C. neoformans ATCC90113 = test: in vitro antifungal activity; assay type: cell-based, Cryptococcus neoformans; conditions: Cryptococcus neoformans; for IC50: ATCC90113, read-out: C. neoformans IC50; for MFC: ATCC90113, read-out: C. neoformans MFC; for MIC: ATCC90113, read-out: C. neoformans MIC
In short: (§2)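 Modified NCCLS broth method in Sabouraud dextrose. Inoculum set by OD630 to 1.5 × 10^3 CFU/mL. Test compound serially diluted in 20% DMSO/saline, duplicate wells, up to 20 μg/mL. Incubated 70–74 h at 35 °C; 530 nm read before and after. IC50 is 50% growth inhibition; MIC is no detectable growth. MFC from clear wells subcultured on agar. Amphotericin B control.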

A. fumigatus ATCC 90906 = test: in vitro antifungal activity; assay type: cell-based, Aspergillus fumigatus; conditions: Aspergillus fumigatus; for IC50: ATCC90906, read-out: A. fumigatus IC50; for MFC: ATCC90906, read-out: A. fumigatus MFC; for MIC: ATCC90906, read-out: A. fumigatus MIC
In short: as §2

[2] = system: L. donovani promastigotes; test: in vitro antileishmanial activity, alamarBlue assay; assay type: cell-based, Leishmania donovani; conditions: Leishmania donovani, 48 h; for IC50: read-out: L. donovani IC50, promastigotes, 48 h; for IC90: read-out: L. donovani IC90, promastigotes, 48 h
[3] = system: SK-MEL, KB, BT-549, SK-OV-3, VERO and LLC-PK1 cells; test: cytotoxicity, neutral red uptake assay; assay type: cell-based, mammalian; conditions: highest test concentration 4760 ng/mL
In short: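 Cells seeded at 25 000/well and allowed 24 h to reach confluence. Test compound was then added and incubated 48 h. Viable cells were counted by a modified neutral red uptake method. The panel was four human cancer lines and two noncancerous mammalian kidney lines. Doxorubicin served as positive control and DMSO as negative control.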

SA (ATCC29213) = test: in vitro antibacterial activity; assay type: cell-based; conditions: Staphylococcus aureus; for IC50: ATCC29213, read-out: IC50 (concentration that affords 50% growth inhibition), SA; for MBC: ATCC29213, read-out: MBC (minimum bactericidal concentration), SA; for MIC: ATCC29213, read-out: MIC, SA
In short: as §1

P. falciparum (W2) = test: in vitro antimalarial activity, plasmodial LDH; assay type: cell-based, Plasmodium falciparum; conditions: Plasmodium falciparum, W2, 72 h, read-out: P. falciparum (W2) IC50, CQ-resistant W2 strain, 72 h
In short: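 P. falciparum-infected erythrocytes (2% parasitemia, 2% hematocrit) in RPMI 1640 with 10% human serum and 60 μg/mL amikacin. Exposed to test compound dilutions for 72 h at 37 °C under 90% N2/5% O2/5% CO2. LDH measured with Malstat reagent (30 min, room temperature), then NBT/PES for 1 h in the dark, stopped with 5% acetic acid, read at 650 nm. IC50 from dose-response curves.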

C. albicans ATCC90028 = test: in vitro antifungal activity; assay type: cell-based, Candida albicans; conditions: Candida albicans; for IC50: ATCC90028, read-out: C. albicans IC50; for MFC: ATCC90028, read-out: C. albicans MFC; for MIC: ATCC90028, read-out: C. albicans MIC
In short: as §2

SMILES	MIC (MRSA (ATCC33591))	IC50 [1]	MBC [1]	MIC [1]	IC50 (P. falciparum (D6))	IC50 (C. neoformans ATCC90113)	MFC (C. neoformans ATCC90113)	MIC (C. neoformans ATCC90113)	IC50 (A. fumigatus ATCC 90906)	MFC (A. fumigatus ATCC 90906)	MIC (A. fumigatus ATCC 90906)	IC50 [2]	cytotoxicity CTX [3]	IC50 (SA (ATCC29213))	MBC (SA (ATCC29213))	MIC (SA (ATCC29213))	IC50 (P. falciparum (W2))	IC50 (C. albicans ATCC90028)	MFC (C. albicans ATCC90028)	MIC (C. albicans ATCC90028)	other results
CCCCCCOc1c(OC)cc(NC(C)CCCN)c2nc(C(C)(C)C)cc(C)c12 (stereo not drawn) [compound 52, N^4-(5-Hexyloxy-2-tert-butyl-6-methoxy-4-methylquinolin-8-yl)pentane-1,4-diamine]	5 µg/mL (≈ 11.6 µM)	3.43 µg/mL (≈ 7.98 µM)	5 µg/mL (≈ 11.6 µM)	5 µg/mL (≈ 11.6 µM)	> 4.76 µg/mL	0.84 µg/mL (≈ 1.96 µM)	2.5 µg/mL (≈ 5.82 µM)	1.25 µg/mL (≈ 2.91 µM)	19 µg/mL (≈ 44.2 µM)	> 20 µg/mL	> 20 µg/mL	1.77 µg/mL (≈ 4.12 µM)	NC (NC, not cytotoxic up to 4760 ng/mL (4.76 μg/mL))	2.83 µg/mL (≈ 6.59 µM)	5 µg/mL (≈ 11.6 µM)	5 µg/mL (≈ 11.6 µM)	> 4.76 µg/mL	5.91 µg/mL (≈ 13.8 µM)	10 µg/mL (≈ 23.3 µM)	10 µg/mL (≈ 23.3 µM)	IC90 [2]: 2.55 µg/mL (≈ 5.94 µM)
CCCCCCCOc1c(OC)cc(NC(C)CCCN)c2nc(C(C)(C)C)cc(C)c12 (stereo not drawn) [compound 53, N^4-(5-Heptyloxy-2-tert-butyl-6-methoxy-4-methylquinolin-8-yl)pentane-1,4-diamine]	2.5 µg/mL (≈ 5.63 µM)	3.12 µg/mL (≈ 7.03 µM)	5 µg/mL (≈ 11.3 µM)	5 µg/mL (≈ 11.3 µM)	2 µg/mL (≈ 4.51 µM)	0.67 µg/mL (≈ 1.51 µM)	1.25 µg/mL (≈ 2.82 µM)	1.25 µg/mL (≈ 2.82 µM)	19.3 µg/mL (≈ 43.5 µM)	> 20 µg/mL	> 20 µg/mL	0.84 µg/mL (≈ 1.89 µM)	NC (NC, not cytotoxic up to 4760 ng/mL (4.76 μg/mL))	1.33 µg/mL (≈ 3 µM)	5 µg/mL (≈ 11.3 µM)	2.5 µg/mL (≈ 5.63 µM)	1.3 µg/mL (≈ 2.93 µM)	5.06 µg/mL (≈ 11.4 µM)	10 µg/mL (≈ 22.5 µM)	10 µg/mL (≈ 22.5 µM)	IC90 [2]: 1.95 µg/mL (≈ 4.4 µM)
CCCCCCCCOc1c(OC)cc(NC(C)CCCN)c2nc(C(C)(C)C)cc(C)c12 (stereo not drawn) [compound 54, N^4-(5-Octyloxy-2-tert-butyl-6-methoxy-4-methylquinolin-8-yl)pentane-1,4-diamine]	> 20 µg/mL	18.6 µg/mL (≈ 40.6 µM)	> 20 µg/mL	> 20 µg/mL	> 4.76 µg/mL	9.96 µg/mL (≈ 21.8 µM)	> 20 µg/mL	> 20 µg/mL	> 20 µg/mL	> 20 µg/mL	> 20 µg/mL	9.74 µg/mL (≈ 21.3 µM)	NC (NC, not cytotoxic up to 4760 ng/mL (4.76 μg/mL))	> 20 µg/mL	> 20 µg/mL	> 20 µg/mL	> 4.76 µg/mL	> 20 µg/mL	> 20 µg/mL	> 20 µg/mL	IC90 [2]: 15.6 µg/mL (≈ 34 µM)
CCCCCCOc1c(OC)cc(NC(C)CCCNC(=O)C(N)CCCNC(=N)N)c2nc(C(C)(C)C)ccc12 (stereo not drawn) [compound 101, 2-Amino-N-(4-(2-tert-butyl-5-(hexyloxy)-6-methoxyquinolin-8-ylamino)pentyl)-5-guanidinopentanamide]	> 20 µg/mL	18.4 µg/mL (≈ 32.2 µM)	> 20 µg/mL	20 µg/mL (≈ 35 µM)	0.8 µg/mL (≈ 1.4 µM)	14.3 µg/mL (≈ 25 µM)	> 20 µg/mL	> 20 µg/mL	> 20 µg/mL	> 20 µg/mL	> 20 µg/mL	–	NC (NC, not cytotoxic up to 4760 ng/mL (4.76 μg/mL))	8.87 µg/mL (≈ 15.5 µM)	> 20 µg/mL	> 20 µg/mL	0.33 µg/mL (≈ 0.577 µM)	> 20 µg/mL	> 20 µg/mL	> 20 µg/mL	–
CCCCCCCOc1c(OC)cc(NC(C)CCCNC(=O)C(N)CCCCN)c2nc(C(C)(C)C)ccc12 (stereo not drawn) [compound 109, 2,6-Diamino-N-(4-(2-tert-butyl-5-(heptyloxy)-6-methoxyquinolin-8-ylamino)-pentyl)hexanamide]	> 20 µg/mL	> 20 µg/mL	> 20 µg/mL	> 20 µg/mL	0.8 µg/mL (≈ 1.43 µM)	> 20 µg/mL	> 20 µg/mL	> 20 µg/mL	> 20 µg/mL	> 20 µg/mL	> 20 µg/mL	–	NC (NC, not cytotoxic up to 4760 ng/mL (4.76 μg/mL))	> 20 µg/mL	> 20 µg/mL	> 20 µg/mL	0.68 µg/mL (≈ 1.22 µM)	> 20 µg/mL	> 20 µg/mL	> 20 µg/mL	–
CCCCCCCOc1c(OC)cc(NC(C)CCCNC(=O)C(N)CCCN)c2nc(C(C)(C)C)ccc12 (stereo not drawn) [compound 110, 2,5-Diamino-N-(4-(2-tert-butyl-5-(heptyloxy)-6-methoxyquinolin-8-ylamino)-pentyl)pentanamide]	> 20 µg/mL	> 20 µg/mL	> 20 µg/mL	> 20 µg/mL	3.2 µg/mL (≈ 5.88 µM)	> 20 µg/mL	> 20 µg/mL	> 20 µg/mL	> 20 µg/mL	> 20 µg/mL	> 20 µg/mL	–	NC (NC, not cytotoxic up to 4760 ng/mL (4.76 μg/mL))	> 20 µg/mL	> 20 µg/mL	> 20 µg/mL	1.6 µg/mL (≈ 2.94 µM)	> 20 µg/mL	> 20 µg/mL	> 20 µg/mL	–
